16 compounds from ChEMBL document CHEMBL1145067, “3'-C-branched-chain-substituted nucleosides and nucleotides as potent inhibitors of Mycobacterium tuberculosis thymidine monophosphate kinase” (J Med Chem, 2003) can be followed below.

One assay has as its target T1, Thymidylate kinase (Mycobacterium tuberculosis, UniProt P9WKE1).
T1 sequence (P9WKE1 whole entry): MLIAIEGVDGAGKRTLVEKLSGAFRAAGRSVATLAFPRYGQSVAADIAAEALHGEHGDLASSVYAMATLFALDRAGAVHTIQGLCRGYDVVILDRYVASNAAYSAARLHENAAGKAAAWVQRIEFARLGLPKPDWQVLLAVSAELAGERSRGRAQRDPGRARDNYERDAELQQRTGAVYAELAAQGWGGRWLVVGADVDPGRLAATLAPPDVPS
As to the kind of experiment: In Vitro inhibition of Thymidine […] Kinase of Mycobacterium tuberculosis (TMPKm). Summed up:
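Recombinant TMPKmt or human TMPKh overexpressed in E. coli. ATP was fixed at 0.5 mM and dTMP at 0.05 mM; analogues were varied over 0.01–4 mM.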

A short description of assay [1]: ratio of Ki (Ki TMPKh / KiTMPKmt) was determined.
A short description of assay [2]: ratio of Ki (Km TMPKh / Ki TMPKmt) was determined.
Assay [3] in a line: ratio of Km (Km TMPKh / Km TMPKmt) was determined.
The target of assay [4] is Thymidylate kinase (Homo sapiens) (UniProt P23919). Briefly: In Vitro inhibition of […] (TMPKh); No inhibition at 4000 uM.
Chain of Thymidylate kinase (Homo sapiens) (P23919 whole entry, looked up): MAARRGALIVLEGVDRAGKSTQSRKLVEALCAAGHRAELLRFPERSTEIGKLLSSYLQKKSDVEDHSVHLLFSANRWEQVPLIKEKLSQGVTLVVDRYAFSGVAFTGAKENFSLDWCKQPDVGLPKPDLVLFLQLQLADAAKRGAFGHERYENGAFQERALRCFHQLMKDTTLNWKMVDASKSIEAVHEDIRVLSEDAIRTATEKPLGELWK

The term Ki denotes a dissociation constant, usually derived from enzyme kinetics or from competition with a known ligand. Lower therefore signals a stronger hold on the target. Compound `Cc1cn([C@H]2C[C@H](CN=[N+]=[N-])[C@@H](CO)O2)c(=O)[nH]c1=O` registered a Ki at Thymidylate kinase of 40 µM. In assay [1], the SI was 26.

Turning to `Cc1cn([C@@H]2O[C@H](CO)[C@@H](CN)[C@H]2O)c(=O)[nH]c1=O`, at Thymidylate kinase, the affinity, expressed as Ki, was 393 µM. Also, the SI in assay [1] is 0.3.

For the compound `Cc1cn([C@H]2C[C@H](CN)[C@@H](COP(=O)(O)O)O2)c(=O)[nH]c1=O`, the inhibition constant Ki at Thymidylate kinase is 10.5 µM. Besides, the SI in assay [1] was 0.4.

In the case of `Cc1cn([C@H]2C[C@H](CF)[C@@H](COP(=O)(O)O)O2)c(=O)[nH]c1=O`, the inhibition constant Ki on Thymidylate kinase amounted to 15 µM. Also, in assay [1], the SI was found to be 2.7.

For the compound `Cc1cn([C@H]2C[C@H](CF)[C@@H](CO)O2)c(=O)[nH]c1=O`, the Ki on Thymidylate kinase is 45 µM. Further, in assay [1], the SI stood at 21.6.

The compound `Cc1cn([C@H]2C[C@H](CO)[C@@H](COP(=O)(O)O)O2)c(=O)[nH]c1=O` returned an inhibitory constant (Ki) at Thymidylate kinase of 29 µM. In addition, in assay [1], the SI came to 1.5.

Regarding `Cc1cn([C@@H]2O[C@H](COP(=O)(O)O)[C@@H](CN)[C@H]2O)c(=O)[nH]c1=O`, the Ki on Thymidylate kinase was determined as 315 µM. The SI in assay [1] was 0.9.

Compound `Cc1cn([C@H]2C[C@H](CCO)[C@@H](CO)O2)c(=O)[nH]c1=O` came in with a Ki on Thymidylate kinase of 156 µM.

For `Cc1cn([C@H]2C[C@H](CN=[N+]=[N-])[C@@H](COP(=O)(O)O)O2)c(=O)[nH]c1=O`, the inhibition constant (Ki) on Thymidylate kinase was determined as 12 µM. Besides, in assay [1], the SI stood at 2.7.

In the case of `Cc1cn([C@H]2C[C@H](CN)[C@@H](CO)O2)c(=O)[nH]c1=O`, at Thymidylate kinase, the Ki worked out at 57 µM. Further, in assay [1], the SI turned out to be 3.9.

As for `Cc1cn([C@H]2C[C@H](N=[N+]=[N-])[C@@H](COP(=O)(O)O)O2)c(=O)[nH]c1=O`, the SI in assay [2] amounted to 1.2.

Regarding `Cc1cn([C@H]2C[C@H](N=[N+]=[N-])[C@@H](CO)O2)c(=O)[nH]c1=O` [ZIDOVUDINE], on Thymidylate kinase, the affinity corresponds to a Ki of 28 µM.

Turning to `Cc1cn([C@H]2C[C@H](O)[C@@H](COP(=O)(O)O)O2)c(=O)[nH]c1=O`, the SI in assay [3] turned out to be 1.1.

The compound `Cc1cn([C@H]2C[C@H](CO)[C@@H](CO)O2)c(=O)[nH]c1=O` displayed a Ki on Thymidylate kinase of 41 µM. Further, the SI in assay [1] was 10.

At Thymidylate kinase, `Cc1cn([C@@H]2O[C@H](CO)[C@@H](CN=[N+]=[N-])[C@H]2O)c(=O)[nH]c1=O` registered an inhibition constant Ki of 770 µM. Further, the NI result in assay [4] is “No inhibition at 4000 uM”.

On to `Cc1cn([C@@H]2O[C@H](COP(=O)(O)O)[C@@H](CN=[N+]=[N-])[C@H]2O)c(=O)[nH]c1=O`, for which the Ki on Thymidylate kinase is 116 µM.
